Experiments:
Format in all cases: functional, cell-based
PC-3 = assay: Cytotoxicity against human PC3 cells […] by SRB assay; conditions: PC-3, 48 h, in the assay text read “48 hrs” for “72 hrs”
Outline: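 Human cancer lines from NCI grown in RPMI-1640 (2 mM glutamine, pH 7.4, 10% fetal calf serum, streptomycin/penicillin) at 37 °C, 5% CO2. Cells trypsinized at subconfluence, >98% viable by trypan blue, seeded and grown 24 h, then given test material for 48 h. TCA fixation at 4 °C 1 h, SRB staining, dye dissolved in Tris-HCl pH 10.4, OD 540 nm. Growth inhibition relative to untreated control after blank subtraction.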

[1] = Cytotoxicity against human 502713 cells […] by SRB assay
SW-620 = assay: Cytotoxicity against human SW620 cells […] by SRB assay
SK-N-SH = assay: Cytotoxicity against human SK-N-SH cells […] by SRB assay
COLO 205 = assay: Cytotoxicity against human COLO205 cells […] by SRB assay
A549 = assay: Cytotoxicity against human A549 cells […] by SRB assay

Structure (SMILES) | IC50 (PC-3) [µM] | IC50 [1] [µM] | IC50 (SW-620) [µM] | IC50 (SK-N-SH) [µM] | IC50 (COLO 205) [µM] | IC50 (A549) [µM]
O=[N+]([O-])c1ccccc1C1c2c(ccc3ccccc23)Oc2ccc3ccccc3c21 | 82 | 50 | 63.2 | 55 | – | –
OCC(O)COc1ccc(C2c3c(ccc4ccccc34)Oc3ccc4ccccc4c32)cc1 (stereo unspecified) | 63.9 | 41.3 | 49.1 | 44 | 37.9 | 128
COc1cc(C2c3c(ccc4ccccc34)Oc3ccc4ccccc4c32)ccc1O | 61.1 | 45.4 | 54.4 | 44.3 | 41.9 | 74.3

— ChEMBL document CHEMBL1155209, “Synthesis and in vitro study of 14-aryl-14H-dibenzo[a.j]xanthenes as cytotoxic agents” (Bioorg Med Chem Lett, 2009)
